# Experimental data pooled from the literature.
# Lines come from different studies, so protocols differ.
# Target: Insulin receptor (INSR, Homo sapiens, UniProt P06213)
Compound,effect on,method,concentration,remaining binding [%]
FC(F)(F)Oc1cccc(-c2cnc3ccc(-c4ccncc4)nn23)c1,cell-free assay,competition with immobilised ligand,5 µM,88
CN([C@@H]1CCc2c(CC(=O)O)c3ccccc3n2C1)S(=O)(=O)c1ccc(F)cc1,cell-free assay,competition with immobilised ligand,1 µM,100
CN(C)c1ncc(F)c(-c2cnn3ncccc23)n1,binding,,1 µM,81
Cc1cc(-n2nc(Cc3cc(F)cc(C(F)(F)F)c3)nc2C)ccc1C(N)=O,cell-free assay,competition with immobilised ligand,1 µM,99
c1cnn2ncc(-c3ccnc(N4CCC45COC5)n3)c2c1,binding,,1 µM,73
COc1ncc2cc3ccccc3nc2c1C#N,cell-free assay,competition with immobilised ligand,5 µM,100
CCCOc1ccc([C@@H]2[C@@H](C(=O)O)[C@H](c3ccc4c(c3)OCO4)CN2CC(=O)Nc2c(CC)cccc2CC)cc1,cell-free assay,competition with immobilised ligand,1 µM,89
Nc1ncc2c(n1)-c1c([nH]c3ccc(C#CC4CC4)cc13)CCCC2,binding,competition with immobilised ligand,1 µM,80
O=C(NCC1CCOCC1)c1n[nH]cc1NC(=O)c1c(F)cccc1F,binding,competition with immobilised ligand,1 µM,100
Cc1cnc(Nc2ccc(C(=O)N3CCC(N4CCCC4)CC3)cc2)nc1-c1cc2ccccc2s1,binding,competition with immobilised ligand,1 µM,7.8
C[C@@H]1CCN(c2nccc(-c3cnn4ncccc34)n2)C1,binding,,1 µM,72
COc1ccc2c(c1)O[C@@H](c1ccc(OC)c(OC)c1)C[C@H]2NC(=O)C1(c2ccc3c(c2)OC(F)(F)O3)CC1,cell-free assay,competition with immobilised ligand,1 µM,79
O=C(NCCCN1CCOCC1)c1ccc(Nc2ncc(Cl)c(-c3ccc(Cl)s3)n2)cc1,binding,competition with immobilised ligand,1 µM,29
Nc1c(C(=O)NCc2ccc(C(=O)NCCCC3CCCCC3)cc2)cnn1-c1ccccc1,cell-free assay,competition with immobilised ligand,0.1 µM,100
CC1CCCN1c1nccc(-c2cnn3ncccc23)n1 (stereo not shown),binding,,1 µM,86
C[C@@H](c1ccc(-n2cnc3c(N)ncnc32)cc1)N1CCc2nn(C)c(Cc3ccccc3)c2C1=O,binding,competition with immobilised ligand,0.1 µM,100
C[C@@H]1CN(c2ccc3ncc(-c4ccc5[nH]nc(C6CC6)c5c4)n3n2)C[C@H](C)O1,binding,competition with immobilised ligand,50 nM,100
CN(C)c1nccc(-c2cnn3ncccc23)n1,binding,,1 µM,79
CC(=O)C1=C(C)N(c2cccc(C(F)(F)F)c2)C(=O)N[C@@H]1c1ccc(C#N)nc1,cell-free assay,competition with immobilised ligand,1 µM,89.3
COc1cnc(Nc2cccc(S(N)(=O)=O)c2)nc1N1CCN(c2ccccc2)CC1,binding,competition with immobilised ligand,1 µM,81
N[C@@H]1CCN(c2nccc(-c3cnn4ncccc34)n2)C1,binding,,1 µM,100
CN(C)C(=O)Cn1cc(-c2nc(C3(c4ccc(-c5cnc(N)nc5)cc4)CC3)no2)cn1,cell-free assay,competition with immobilised ligand,1 µM,90
N#Cc1ccccc1CSc1nnc2c(n1)[nH]c1ccccc12,binding,competition with immobilised ligand,10 µM,88
O=C(c1ccc(Nc2ncc(Cl)c(-c3ccc(Cl)s3)n2)cc1)N1CCC(N2CCCC2)CC1,binding,competition with immobilised ligand,1 µM,2.3
COc1cnc(Nc2cccc(S(N)(=O)=O)c2)nc1N1CCN(c2ccccc2)C(=O)C1,binding,competition with immobilised ligand,1 µM,96
